Data taken from publication PMC6595297 (British Journal of Clinical Pharmacology, 2019).

Columns and labels:
[1] = Phase I DDI study: pevonedistat plasma PK alone and with fluconazole; assay type: in vivo, human
How it was run: (§1)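 Single IV pevonedistat given on day 1 alone and on day 8 with the CYP3A inhibitor. K2EDTA plasma was sampled within 1 h predose, at end of infusion, and at 0.5, 1, 2, 3, 4, 8, 12, 24, 48 and 72 h postdose. Samples were assayed by two GLP-validated LC–MS/MS methods (0.0500–25.0 and 1.00–500 ng mL−1). Noncompartmental PK was used. Day 8/day 1 geometric mean ratios with 90% CIs came from ANOVA (subject random), back-transformed.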

[2] = Phase I DDI study: pevonedistat plasma PK alone and with itraconazole; assay type: in vivo, human; conditions: for AUC(0-t) / AUC(0-inf) / Cmax / clearance / half-life: human, plasma; for AUC(0-t): AUClast; for Cmax: C max; for clearance: CL; for half-life: t 1/2, mean (standard deviation)
How it was run: as §1

[3] = test system: CYP3A4; conditions: in vitro metabolism studies, ref data on file; cited from earlier work
[4] = estimated across doses and schedules, 1‐h IV infusion; cited from earlier work
[5] = preliminary data, cancer patients, ref data on file; cited from earlier work
[6] = Pevonedistat 8 mg m^−2, + fluconazole (day 8) vs alone (day 1), n = 12
[7] = human, plasma, intravenous, 8 mg
[8] = Pevonedistat 8 mg m^−2, + itraconazole (day 8) vs alone (day 1), n = 13
[9] = Pevonedistat 15 mg m^−2, + itraconazole (day 8) vs alone (day 1), n = 6
[10] = Pevonedistat 20 mg m^−2, + itraconazole (day 8) vs alone (day 1), n = 14
[11] = dose‐normalized PK, 8–20 mg m^−2 pooled, + itraconazole vs alone, n = 33
[12] = intravenous, 8 mg, geometric LS mean reference condition (day 1), Pevonedistat 8 mg m^−2 alone, itraconazole cohort, n = 13
[13] = intravenous, 15 mg, geometric LS mean reference condition (day 1), Pevonedistat 15 mg m^−2 alone, itraconazole cohort, n = 6
[14] = intravenous, 20 mg, geometric LS mean reference condition (day 1), Pevonedistat 20 mg m^−2 alone, itraconazole cohort, n = 14
[15] = intravenous, geometric LS mean test condition (day 8), Pevonedistat 8 mg m^−2 + itraconazole, n = 13, value from n − 1 patients
[16] = intravenous, geometric LS mean test condition (day 8), Pevonedistat 15 mg m^−2 + itraconazole, n = 6
[17] = intravenous, geometric LS mean test condition (day 8), Pevonedistat 20 mg m^−2 + itraconazole, n = 14
[18] = iv, 8 mg, geometric mean (% CV), 8 mg m^−2 IV single dose, – itraconazole (day 1), n=13
[19] = iv, 20 mg, geometric mean (% CV), 20 mg m^−2 IV single dose, – itraconazole (day 1), n=14
[20] = integrated analysis, 8–20 mg m^−2, n = 33

NS(=O)(=O)OC[C@@H]1C[C@@H](n2ccc3c(N[C@H]4CCc5ccccc54)ncnc32)C[C@@H]1O [Pevonedistat]
AUClast, geometric LS mean ratio (test/reference) (90% CI) [1, 6]: 110.21 (102.34–118.69) %
AUC∞, geometric LS mean ratio (test/reference) (90% CI) [1, 6]: 110.66 (102.53–119.43) %
C max, geometric LS mean ratio (test/reference) (90% CI) [1, 6]: 98.75 (82.60–118.05) %
AUC(0-inf) [1, 7]: 450 ng·h/mL
AUC(0-t) [1, 7]: 445 ng·h/mL
Cmax [1, 7]: 51.6 ng/mL
AUC(0-inf) ([1]; human, plasma, iv, 8 mg): 450 ng·h/mL
Cmax ([1]; human, plasma, iv, 8 mg): 51.6 ng/mL
clearance ([1]; human, plasma, iv, 8 mg): 528 mL/min
half-life ([1]; human, plasma, iv, 8 mg): 11.1 h
AUC∞ geometric mean ratio, presence vs. absence of fluconazole ([1]; pevonedistat 8 mg m^−2, n = 12): 1.11
AUClast, geometric LS mean ratio (test/reference) (90% CI) [2, 8]: 121.57 (110.92–133.24) %
AUC∞, geometric LS mean ratio (test/reference) (90% CI) [2, 8]: 122.95 (112.13–134.82) %
C max, geometric LS mean ratio (test/reference) (90% CI) [2, 8]: 113.05 (85.35–149.74) %
AUClast, geometric LS mean ratio (test/reference) (90% CI) [2, 9]: 130.16 (106.99–158.35) %
AUC∞, geometric LS mean ratio (test/reference) (90% CI) [2, 9]: 132.70 (111.10–158.49) %
C max, geometric LS mean ratio (test/reference) (90% CI) [2, 9]: 159.55 (89.97–282.96) %
AUClast, geometric LS mean ratio (test/reference) (90% CI) [2, 10]: 101.36 (90.72–113.23) %
AUC∞, geometric LS mean ratio (test/reference) (90% CI) [2, 10]: 100.89 (91.14–111.68) %
C max, geometric LS mean ratio (test/reference) (90% CI) [2, 10]: 77.26 (55.19–108.17) %
Dose‐normalized AUClast, geometric LS mean ratio (test/reference) (90% CI) [2, 11]: 113.61 (105.65–122.18) %
Dose‐normalized AUC∞, geometric LS mean ratio (test/reference) (90% CI) [2, 11]: 114.24 (106.54–122.50) %
Dose‐normalized C max, geometric LS mean ratio (test/reference) (90% CI) [2, 11]: 102.41 (83.12–126.19) %
AUC(0-t) [2, 12]: 459 ng·h/mL
AUC(0-inf) [2, 12]: 465 ng·h/mL
AUC(0-t) [2, 13]: 793 ng·h/mL
AUC(0-inf) [2, 13]: 798 ng·h/mL
AUC(0-t) [2, 14]: 1110 ng·h/mL
AUC(0-inf) [2, 14]: 1120 ng·h/mL
AUC(0-t) [2, 15]: 558 ng·h/mL
AUC(0-t) ([2]; intravenous, geometric LS mean test condition (day 8), Pevonedistat 15 mg m^−2 + itraconazole, n = 6, value from n − 1 patients): 1030 ng·h/mL
AUC(0-t) ([2]; intravenous, geometric LS mean test condition (day 8), Pevonedistat 20 mg m^−2 + itraconazole, n = 14, value from n − 1 patients): 1130 ng·h/mL
AUC(0-inf) [2, 15]: 572 ng·h/mL
AUC(0-inf) [2, 16]: 1060 ng·h/mL
AUC(0-inf) [2, 17]: 1130 ng·h/mL
Cmax ([2]; intravenous, geometric LS mean test condition (day 8), Pevonedistat 8 mg m^−2 + itraconazole, n = 13): 66.8 ng/mL
Cmax [2, 16]: 193 ng/mL
Cmax [2, 17]: 137 ng/mL
AUC(0-inf) [2, 18]: 465 ng·h/mL
clearance [2, 18]: 487 mL/min
half-life ([2]; iv, 8 mg, 8 mg m^−2 IV single dose, – itraconazole (day 1), n=13): 10.8 h
AUC(0-inf) ([2]; iv, 15 mg, geometric mean (% CV), 15 mg m^−2 IV single dose, – itraconazole (day 1), n=6): 798 ng·h/mL
half-life ([2]; iv, 15 mg, 15 mg m^−2 IV single dose, – itraconazole (day 1), n=6): 9.8 h
AUC(0-inf) [2, 19]: 1120 ng·h/mL
clearance [2, 19]: 597 mL/min
half-life ([2]; iv, 20 mg, 20 mg m^−2 IV single dose, – itraconazole (day 1), n=14): 10 h
half-life ([2]; iv, 8 mg m^−2 IV single dose, + itraconazole (day 8), n=13): 13.5 h
half-life ([2]; iv, 15 mg m^−2 IV single dose, + itraconazole (day 8), n=6): 11 h
half-life ([2]; iv, 20 mg m^−2 IV single dose, + itraconazole (day 8), n=14): 10.8 h
Dose‐normalized AUC∞ geometric mean ratio, presence vs. absence of itraconazole [2, 20]: 1.14
Increase in geometric mean dose‐normalized AUC∞ with itraconazole [2, 20]: 14%
AUC∞ geometric mean ratio, presence vs. absence of itraconazole ([2]; pevonedistat 8 mg m^−2): 1.23
Increase in pevonedistat plasma systemic exposure with concomitant itraconazole ([2]; pevonedistat 8 mg m^−2 single dose): 23%
AUC∞ geometric mean ratio, presence vs. absence of itraconazole ([2]; pevonedistat 20 mg m^−2): 1.01
Contribution of CYP3A4 to pevonedistat biotransformation [3]: 97%
Mean terminal elimination half‐life (t 1/2) [4]: 10 to 11 h
Administered dose accounted for by metabolites [5]: approximately 80%
